The target in this assay is ACE1 (Homo sapiens, UniProt P12821). As to the kind of experiment: In vitro ACE1 inhibition assay. The assay is classed as biochemical. A digest of the protocol: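 Commercial WST colorimetric kit, run per the manufacturer's instructions. Test peptides were diluted in PBS to 0.01–100 µM and mixed with substrate buffer and enzyme working solution, then incubated 1 h at 37 °C. Indicator working solution was added for 5 min at room temperature, and absorbance was read at 450 nm. Blanks with and without enzyme were included. Assays were run in triplicate, and IC50 was obtained by nonlinear regression of inhibition against concentration.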

Where no end group is shown, it is not given here.

Chain of ACE1 (P12821 30-1306): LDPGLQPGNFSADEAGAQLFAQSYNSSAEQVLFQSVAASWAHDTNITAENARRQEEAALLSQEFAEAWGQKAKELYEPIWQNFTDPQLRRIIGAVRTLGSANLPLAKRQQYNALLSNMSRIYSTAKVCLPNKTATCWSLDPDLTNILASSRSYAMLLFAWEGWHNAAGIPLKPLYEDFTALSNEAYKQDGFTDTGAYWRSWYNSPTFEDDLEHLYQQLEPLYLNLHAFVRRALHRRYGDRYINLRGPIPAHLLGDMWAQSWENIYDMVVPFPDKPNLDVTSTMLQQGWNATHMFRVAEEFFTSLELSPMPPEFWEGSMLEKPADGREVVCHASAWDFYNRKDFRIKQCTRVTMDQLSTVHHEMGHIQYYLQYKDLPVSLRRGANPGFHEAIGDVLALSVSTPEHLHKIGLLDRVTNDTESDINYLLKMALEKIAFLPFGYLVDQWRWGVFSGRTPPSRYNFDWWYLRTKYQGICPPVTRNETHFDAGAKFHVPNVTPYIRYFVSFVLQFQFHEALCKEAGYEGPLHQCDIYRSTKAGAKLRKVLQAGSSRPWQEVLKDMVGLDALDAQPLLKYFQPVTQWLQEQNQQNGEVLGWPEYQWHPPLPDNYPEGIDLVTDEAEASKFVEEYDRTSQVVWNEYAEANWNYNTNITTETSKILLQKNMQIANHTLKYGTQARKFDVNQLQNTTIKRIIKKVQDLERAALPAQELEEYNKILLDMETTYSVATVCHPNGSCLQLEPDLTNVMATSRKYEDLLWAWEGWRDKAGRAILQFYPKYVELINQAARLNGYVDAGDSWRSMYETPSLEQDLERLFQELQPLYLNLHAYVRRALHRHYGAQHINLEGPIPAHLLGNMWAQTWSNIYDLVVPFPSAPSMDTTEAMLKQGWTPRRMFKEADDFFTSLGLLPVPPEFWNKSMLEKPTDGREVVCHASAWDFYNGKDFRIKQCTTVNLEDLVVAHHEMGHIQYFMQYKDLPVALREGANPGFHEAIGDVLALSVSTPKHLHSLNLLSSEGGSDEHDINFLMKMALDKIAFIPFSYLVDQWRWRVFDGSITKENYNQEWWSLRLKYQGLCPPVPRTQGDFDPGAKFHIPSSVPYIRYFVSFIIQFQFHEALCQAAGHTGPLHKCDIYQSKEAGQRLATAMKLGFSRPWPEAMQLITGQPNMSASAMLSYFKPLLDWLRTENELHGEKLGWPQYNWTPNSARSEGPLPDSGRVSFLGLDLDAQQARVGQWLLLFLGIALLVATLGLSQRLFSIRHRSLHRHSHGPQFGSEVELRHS

Usually IC50 stands for the concentration that gives 50% inhibition. The low end stands for greater potency in that assay, the high end for weaker potency in that assay. `CC(C)C[C@H](NC(=O)[C@H](Cc1ccccc1)NC(=O)[C@H](CCCCN)NC(=O)[C@H](Cc1ccccc1)NC(=O)[C@H](CC(N)=O)NC(=O)[C@@H](NC(=O)[C@@H]1CCCN1)C(C)C)C(=O)N[C@@H](CO)C(=O)N[C@@H](Cc1cnc[nH]1)C(=O)O` [Hp-F, Hemopressin-F] returned an IC50 of 6.22 ± 0.44 µM.

`CC(C)C[C@H](NC(=O)[C@H](CC(C)C)NC(=O)[C@H](CCCCN)NC(=O)[C@H](Cc1ccccc1)NC(=O)[C@H](CC(N)=O)NC(=O)[C@@H](NC(=O)[C@@H]1CCCN1)C(C)C)C(=O)N[C@@H](CO)C(=O)N[C@@H](Cc1c[nH]cn1)C(=O)O` [Hp-L, Hemopressin-L] came in with an IC50 of 3.86 ± 0.87 µM.

The compound “RVDPVNFKFLSH [RVD-Hp-F, RVD-Hemopressin-F]” came in with a half-maximal inhibitory concentration (IC50) of 12.4 ± 2.92 µM.

“RVDPVNFKLLSH [RVD-Hp-L, RVD-Hemopressin-L]” gave a half-maximal inhibitory concentration (IC50) of 2.52 ± 0.11 µM.

VDPVNFKFLSH [VD-Hp-F, VD-Hemopressin-F] had an IC50 of 10.8 ± 0.79 µM.

On to VDPVNFKLLSH [VD-Hp-L, VD-Hemopressin-L], for which the half-inhibitory concentration (IC50) worked out at 4.54 ± 0.83 µM.

Values taken from article PMC11579378 (Scientific Reports, 2024).
